# Data reported in article PMC3483595 (ChemMedChem, 2012).
# Values joined by “and” are separate entries in the source; they are usually repeats but may differ in a detail not shown here. Equal entries are not always repeated. Where two headings read alike, the source gives them in different places.
# Assays:
# [1] = system: E. coli MC4100; assay: Plate assay of bacterial growth; format: cell-based; conditions: wild-type, overnight incubation
# Method in brief: (§1)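 Exponential-phase cells (OD600 0.5) were mixed into LB with 0.2% glucose and 0.75% soft agar and poured as a lawn. Test compound (1 µL; water- or DMSO-dissolved) was spotted on the set surface and plates were incubated overnight at 37°C. The MIC was the concentration giving a clear growth-inhibition zone relative to the surrounding lawn.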
# [2] = system: B. subtilis 168; assay: Plate assay of bacterial growth; format: cell-based; conditions: for MIC, B. subtilis 168: plate assay, overnight incubation
# Method in brief: as §1
# [3] = molecular target: F1F0-ATPase (Escherichia coli, UniProt P0ABB0+P0ABB4); assay: F1F0-proton ATPase activity assay; format: biochemical; conditions: read-out: IC50, F1F0-ATPase; E. coli F1F0-proton ATPase in liposomes
# Method in brief: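 F1F0-ATPase from E. coli KY7485 membranes was partially purified by sucrose gradient and reconstituted into liposomes by dialysis. Released phosphate was read photometrically at 660 nm. Activity was expressed as % of the no-inhibitor control; at least triplicate.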
# [4] = molecular target: EcSecA membrane ATPase (Escherichia coli, UniProt P10408); assay: Membrane ATPase assay of SecA with urea-washed BA13 membrane; format: biochemical; conditions: read-out: IC50, EcSecA membrane ATPase
# Chain of EcSecA membrane ATPase (P10408 whole entry): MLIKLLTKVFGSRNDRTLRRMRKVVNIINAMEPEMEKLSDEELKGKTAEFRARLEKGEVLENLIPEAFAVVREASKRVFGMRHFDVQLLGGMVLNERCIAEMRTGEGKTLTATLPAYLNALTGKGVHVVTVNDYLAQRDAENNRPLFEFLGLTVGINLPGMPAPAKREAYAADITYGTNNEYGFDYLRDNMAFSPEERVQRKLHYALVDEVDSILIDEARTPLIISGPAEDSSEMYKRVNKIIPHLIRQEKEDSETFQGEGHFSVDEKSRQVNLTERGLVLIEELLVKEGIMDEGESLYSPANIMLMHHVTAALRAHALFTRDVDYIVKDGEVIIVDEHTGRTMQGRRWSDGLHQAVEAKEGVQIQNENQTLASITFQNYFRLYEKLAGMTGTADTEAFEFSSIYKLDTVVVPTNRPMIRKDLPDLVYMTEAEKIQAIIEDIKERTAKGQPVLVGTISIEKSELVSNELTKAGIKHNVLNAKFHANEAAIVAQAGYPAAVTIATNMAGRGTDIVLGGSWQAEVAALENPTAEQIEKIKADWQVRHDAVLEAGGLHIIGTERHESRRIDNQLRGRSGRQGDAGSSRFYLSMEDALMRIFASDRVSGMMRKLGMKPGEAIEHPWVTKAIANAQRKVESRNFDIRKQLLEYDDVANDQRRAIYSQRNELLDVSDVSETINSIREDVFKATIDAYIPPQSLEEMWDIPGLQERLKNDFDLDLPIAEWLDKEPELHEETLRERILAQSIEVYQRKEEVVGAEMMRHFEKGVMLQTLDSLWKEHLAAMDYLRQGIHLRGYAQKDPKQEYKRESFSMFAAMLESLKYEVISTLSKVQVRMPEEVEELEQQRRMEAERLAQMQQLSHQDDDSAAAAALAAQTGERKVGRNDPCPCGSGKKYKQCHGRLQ
# Method in brief: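 Purified full-length E. coli SecA (1.5 µg per 50 µL) was combined with 3 µg urea-washed membrane from E. coli BA13 (MC4100 secA13(am) supF(ts)). Phosphate was read at 660 nm and expressed as % of the no-inhibitor control; at least triplicate.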
# [5] = molecular target: T1, EcSecA translocation ATPase (Escherichia coli, UniProt P10408); assay: Translocation ATPase assay of SecA with membrane and proOmpA; format: biochemical; conditions: read-out: IC50, EcSecA translocation ATPase
# T1 sequence (P10408 whole entry): as above
# Method in brief: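 Purified full-length E. coli SecA (1.5 µg per 50 µL) was combined with 3 µg urea-washed BA13 membrane plus 1 µg purified proOmpA precursor. Reaction: 1.2 mM ATP, ovalbumin, Tris-HCl pH 7.6, KCl, NH4Cl, Mg(OAc)2, DTT, 40°C within the linear range. Released phosphate was read at 660 nm and expressed as % remaining activity versus control; at least triplicate.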
# [6] = molecular target: BsSecA intrinsic ATPase (Bacillus subtilis, UniProt P28366); assay: Intrinsic ATPase assay of full-length BsSecA; format: biochemical; conditions: read-out: IC50, BsSecA intrinsic ATPase; full-length B. subtilis SecA
# Chain of BsSecA intrinsic ATPase (P28366 whole entry): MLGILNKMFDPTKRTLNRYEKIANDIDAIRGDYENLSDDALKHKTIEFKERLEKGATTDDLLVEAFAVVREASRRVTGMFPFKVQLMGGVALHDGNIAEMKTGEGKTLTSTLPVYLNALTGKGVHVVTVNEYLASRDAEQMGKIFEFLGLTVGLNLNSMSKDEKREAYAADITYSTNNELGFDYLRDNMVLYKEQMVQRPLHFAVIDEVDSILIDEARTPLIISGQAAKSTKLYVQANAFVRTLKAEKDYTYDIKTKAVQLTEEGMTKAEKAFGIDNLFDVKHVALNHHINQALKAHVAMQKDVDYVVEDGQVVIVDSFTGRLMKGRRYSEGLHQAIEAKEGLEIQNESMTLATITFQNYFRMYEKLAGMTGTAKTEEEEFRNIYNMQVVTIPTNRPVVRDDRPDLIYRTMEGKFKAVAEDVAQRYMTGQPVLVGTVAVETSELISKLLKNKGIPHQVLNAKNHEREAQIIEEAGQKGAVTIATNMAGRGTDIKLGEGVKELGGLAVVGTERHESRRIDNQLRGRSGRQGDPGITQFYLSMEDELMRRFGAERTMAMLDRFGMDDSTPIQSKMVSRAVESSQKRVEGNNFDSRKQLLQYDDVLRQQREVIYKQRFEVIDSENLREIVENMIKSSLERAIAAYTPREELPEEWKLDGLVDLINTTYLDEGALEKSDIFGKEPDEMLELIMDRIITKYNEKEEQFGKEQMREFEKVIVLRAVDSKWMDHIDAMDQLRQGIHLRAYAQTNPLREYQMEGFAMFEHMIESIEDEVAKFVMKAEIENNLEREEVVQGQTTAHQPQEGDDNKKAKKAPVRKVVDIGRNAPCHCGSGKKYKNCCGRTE
# Method in brief: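 Full-length B. subtilis SecA was overexpressed from pT7div and purified, then used at 1.5 µg per 50 µL reaction in solution without membranes. Phosphate release was read at 660 nm and expressed as % remaining activity versus control; at least triplicate.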
# [7] = system: SecA-dependent protein translocation; assay: SecA-dependent in vitro translocation of proOmpA into membrane vesicles; format: biochemical, E. coli; conditions: read-out: IC50, in vitro translocation of proOmpA into membrane vesicles; 35S-labeled proOmpA
# [8] = system: E. coli NR698; assay: Plate assay of bacterial growth; format: cell-based; conditions: for MIC, E. coli NR698: plate assay, leaky mutant, overnight incubation
# [9] = system: SecA ATPase; assay: Kinetic experiments versus ATP; format: biochemical; conditions: low ATP concentrations, data not shown
# [10] = molecular target: EcN68 SecA ATPase (Escherichia coli, UniProt P10408); assay: biochemical; format: biochemical
# Chain of EcN68 SecA ATPase (P10408 1-610): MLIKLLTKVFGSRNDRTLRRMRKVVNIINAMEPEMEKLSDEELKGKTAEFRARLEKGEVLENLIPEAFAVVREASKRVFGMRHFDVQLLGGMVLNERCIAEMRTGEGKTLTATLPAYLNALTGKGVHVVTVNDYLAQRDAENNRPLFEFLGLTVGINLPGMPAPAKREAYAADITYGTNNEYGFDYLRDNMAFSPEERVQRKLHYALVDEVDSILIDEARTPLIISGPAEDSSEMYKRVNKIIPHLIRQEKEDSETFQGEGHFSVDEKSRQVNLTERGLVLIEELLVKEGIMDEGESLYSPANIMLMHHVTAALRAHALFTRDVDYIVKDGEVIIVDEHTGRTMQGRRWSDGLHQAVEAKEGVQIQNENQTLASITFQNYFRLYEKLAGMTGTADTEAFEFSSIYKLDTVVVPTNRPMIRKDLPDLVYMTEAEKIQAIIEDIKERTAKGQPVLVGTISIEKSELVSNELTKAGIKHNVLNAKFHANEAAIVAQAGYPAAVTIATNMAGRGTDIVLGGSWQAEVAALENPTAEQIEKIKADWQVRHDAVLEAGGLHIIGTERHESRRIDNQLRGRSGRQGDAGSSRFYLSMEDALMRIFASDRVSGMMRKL
# [11] = system: E. coli NR698; assay: Liquid culture growth assay; format: cell-based; conditions: 50 µM, data not shown
# [12] = system: E. coli NR698; assay: Bactericidal effect assay; format: cell-based; conditions: 100 µM, one-hour treatment, exponential-phase cells
# [13] = system: B. subtilis 168; assay: Bactericidal effect assay; format: cell-based; conditions: 100 µM, one-hour treatment, exponential-phase cells
# Method in brief: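 Exponential-phase cultures (OD600 0.5) in LB with 0.2% glucose were exposed to test compound, with water as the control, for 1 h at 37°C. Cultures were serially diluted and spread on LB plates. Surviving CFU were counted after overnight growth at 37°C, and the effect was expressed as the drop in log CFU. At least triplicate; standard error of the mean.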
# [14] = molecular target: T1, EcSecA translocation ATPase; conditions: read-out: IC50, translocation ATPase of SecA; cited from earlier work
# [15] = system: SecA-dependent protein translocation; conditions: read-out: IC50, in vitro protein translocation; cited from earlier work
# [16] = cited from earlier work
molecule,measurement,setting,value
"O=C([O-])c1ccccc1-c1c2ccc(=O)c(I)c-2oc2c(I)c([O-])ccc12.[Na+].[Na+] [DI, Diiodofluorescein]","MIC, E. coli MC4100",[1],>3000 µM
same,"MIC, B. subtilis 168",[2],1000 µM
"O.O=C([O-])c1ccccc1-c1c2cc(I)c(=O)c(I)c-2oc2c(I)c([O-])c(I)cc12.[Na+].[Na+] [EB, Erythrosin B]",IC50,[3],~30 µM
same,IC50,[4],12 µM
same,IC50,[5],10 µM
same,IC50,[6],70 µM
same,IC50,[7],4 µM
same,"MIC, E. coli MC4100",[1],>10000 µM
same,"MIC, E. coli NR698",[8],250 to 500 µM
same,"MIC, B. subtilis 168",[2],250 to 500 µM
same,Mode of inhibition against ATP,[9],competitive inhibitors against ATP
"O=C1OC2(c3ccccc31)c1cc(Br)c(O)c(Br)c1Oc1c2cc(Br)c(O)c1Br [EY, Eosin Y]",IC50,[10],25 µM
same,MIC,"[8]; Escherichia coli, NR698, read-out: MIC, E. coli NR698",1000 to 2500 µM
same,MIC,"[2]; Bacillus subtilis, 168, read-out: MIC, B. subtilis 168",2500 µM
"O=C1OC2(c3cc(I)c(O)c(I)c3Oc3c2cc(I)c(O)c3I)c2c(Cl)c(Cl)c(Cl)c(Cl)c21 [RB, Rose Bengal]",IC50,[3],~10 µM
same,IC50,[6],7 µM
same,IC50,[7],0.25 µM and ~0.25 µM
same,"MIC, E. coli MC4100",[1],>1000 µM
same,"MIC, E. coli NR698",[8],3.1 µM
same,"MIC, B. subtilis 168",[2],3.1 µM
same,Inhibition of growth in liquid culture,[11],completely inhibits
same,Decrease of cell survival (CFU),[12],about 10 log units
same,Decrease of cell survival (CFU),[13],~8 log units
same,Mode of inhibition against ATP,[9],competitive inhibitors against ATP
[N-]=[N+]=[N-].[Na+] [Sodium azide],Inhibition of the intrinsic ATPase of SecA,"[10]; at concentrations as high as 10 mM, cf. Table 1 EcN68",not inhibited
same,IC50,[14],5000 µM
same,IC50,[15],600 µM
C/C=C/[C@H]1C(C)=C[C@H]2C[C@H](C)[C@H](O)C[C@H]2[C@]1(C)/C=C(C)/C=C/C(=O)O [pannomycin],"MIC, antibacterial activity",[16],mM range
Dinitrofluorescein [DN],"MIC, E. coli NR698",[8],10000 to 20000 µM
same,"MIC, B. subtilis 168",[2],10000 µM
